Assay results reported in PMC3557458 (Journal of molecular biology, 2012).
“Also recorded” adds a separate entry of the source.

Experiments:
Bim and Bad BH3 peptides = type: binding, human; conditions: FP competition, Bim-22 and Bad-22, Ki relative to Bcl-xL
Method in brief: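 His6-tagged Bcl-xL variants (E. coli RP3098, Ni-NTA under native conditions) at 50 nM with 15 nM fluorescein-labelled peptide, which varied by variant, competed against serially diluted unlabelled peptide. Equilibrated ≥3 hr at ~25 °C; anisotropy read in duplicate. Ki values were fitted using direct-binding Kd values, then normalized to averaged parent-protein Ki.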

RX1, recombinant (human) = RX1, recombinant (human) (UniProt Q07817); test: fluorescence polarisation
[1] = biological target: recombinant native Bcl-xL (human) (UniProt Q07817); test: fluorescence polarisation
[2] = biological target: recombinant native Bcl-xL (human, UniProt Q07817-1 1-209); test: fluorescence polarisation
recombinant native Bcl-xL, sequence (Q07817 1-209): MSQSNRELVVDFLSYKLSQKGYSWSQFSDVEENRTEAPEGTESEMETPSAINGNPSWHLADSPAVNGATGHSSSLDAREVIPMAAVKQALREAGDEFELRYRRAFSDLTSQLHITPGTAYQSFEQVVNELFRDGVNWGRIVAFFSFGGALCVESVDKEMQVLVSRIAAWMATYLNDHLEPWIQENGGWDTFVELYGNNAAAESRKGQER

RX1 = RX1 (Homo sapiens, UniProt Q07817, A142G/F105L/F146A/L130I/Q111G/Q125V/S122I/V126A/Y101H); type: binding; conditions: from Ki values of RX1 and Bcl-xL for Bim-22 and Bad-22
[3] = tested on: fluoresceinated Bim vs. Bad BH3; test: Fluorescence polarization direct binding of fluoresceinated Bim vs. Bad BH3; parameters: species or system human; conditions: labeled peptide 5 nM, at least 1 hr, ~25 °C

A104M: Bcl-xL point mutant A104M (not in RX1)
Bad vs. Bim binding preference of point mutation in the context of Bcl-xL (Bim and Bad BH3 peptides): confirmed to be specific

A142G: Bcl-xL point mutant A142G
Bad vs. Bim binding preference of point mutation in the context of Bcl-xL (Bim and Bad BH3 peptides): preferred binding Bad over Bim

Bad-22, Bad BH3 peptide of 22 residues
Ki (RX1, recombinant (human)): 33 nM | Ki [1]: 2 nM

Bim-22, Bim BH3 peptide of 22 residues
Ki (RX1, recombinant (human)): > 50000 nM | Ki [1]: 3 nM

F105L: Bcl-xL point mutant F105L
Bad vs. Bim binding preference of point mutation in the context of Bcl-xL (Bim and Bad BH3 peptides): favored Bim binding over Bad

F146A: Bcl-xL point mutant F146A
Bad vs. Bim binding preference of point mutation in the context of Bcl-xL (Bim and Bad BH3 peptides): did not confer specificity

L130I: Bcl-xL point mutant L130I
Bad vs. Bim binding preference of point mutation in the context of Bcl-xL (Bim and Bad BH3 peptides): shown not to be

S122I: Bcl-xL point mutant, Ser 122 to Ile
Bad vs. Bim binding preference of point mutation in the context of Bcl-xL (Bim and Bad BH3 peptides): preferred binding Bad over Bim; also recorded: confirmed to be specific

V126A: Bcl-xL point mutant V126A
Bad vs. Bim binding preference of point mutation in the context of Bcl-xL (Bim and Bad BH3 peptides): preferred binding Bad over Bim

B1: PUMA BH3 peptide (peptide)
chain: EQWAREIGAQLRRMADDLNAQYERRRQE
Ki [2]: < 0.1 nM

B2: Bad-28, recombinant Bad BH3 28-mer peptide (peptide, UniProt Q92934 104-131, looked up)
peptide: LWAAQRYGRELRRMSDEFVDSFKKGLPR
Ki [2]: < 0.1 nM

B3: RX1: Re-designed Bcl-xL variant: Y101H, F105L, Q111G, S122I, Q125V, V126A, L130I, A142G, F146A (protein)
chain: MSQSNRELVVDFLSYKLSQKGYSWSQFSDVEENRTEAPEGTESEMETPSAINGNPSWHLADSPAVNGATGHSSSLDAREVIPMAAVKQALREAGDEFELRHRRALSDLTSGLHITPGTAYQIFEVAVNEIFRDGVNWGRIVGFFSAGGALCVESVDKEMQVLVSRIAAWMATYLNDHLEPWIQENGGWDTFVELYGNNAAAESRKGQER
modifications: left off: His6, end not stated, state not stated
specificity increase for Bad BH3 over Bim BH3 relative to native Bcl-xL (RX1): ≥ 1,000 fold | preference for binding Bad over Bim, direct binding [3]: strong preference
